In brackets after ≈: the same amount, converted by molar mass. Activity calls are given as the source filed them. No cut-off for these calls is given here. Residues, ends and D or L forms follow the SMILES beside them.
Assays:
[1] = Therapeutic index, ratio of HC50 for human erythrocytes to MIC for drug-sensitive Pseudomonas aeruginosa ATCC 4676; conditions: read-out: TI
Staphylococcus aureus [2] = test: Antibacterial activity against drug-sensitive Staphylococcus aureus MTCC 737 assessed as formation of blebs and holes at 10 X MIC after 2 hrs by field-emission scanning electron microscopic analysis; assay type: functional, organism-based
Procedure, shortened: (§1)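 Cells grown 6 h (E. coli in LB, S. aureus in yeast-dextrose broth) were resuspended at 10^6 cells/mL in nutrient media pH 7.4. They were treated at 10× MIC at 37 °C for 2 h with 250 rpm shaking, beside an untreated control. Cells were pelleted, dehydrated through a 30–100% ethanol series and dried on silicon wafer. S. aureus was sputter-coated; E. coli was imaged uncoated by FESEM.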

Escherichia coli [3] = test: Antibacterial activity against drug-sensitive Escherichia coli MTCC 443 assessed as merging of dead bacteria with each other at 10 X MIC after 2 hrs by field-emission scanning electron microscopic analysis; assay type: functional, organism-based; procedure, shortened: as §1
Escherichia coli [4] = test: Antibacterial activity against drug-sensitive Escherichia coli MTCC 443 assessed as disruption of cell membrane at 10 X MIC after 2 hrs by field-emission scanning electron microscopic analysis; assay type: functional, organism-based; procedure, shortened: as §1
Staphylococcus aureus [5] = test: Antibacterial activity against drug-sensitive Staphylococcus aureus MTCC 737 assessed as change in cell membrane morphology at 10 X MIC after 1.5 hrs by SYTO and propidium iodide staining-based fluorescence microscopic analysis; assay type: functional, organism-based
Procedure, shortened: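 Suspension at 10^9 cells/mL was treated at 10× MIC for 1.5 h, beside an untreated control. Cells were pelleted, resuspended in PBS and mixed with a probe mix of 3.0 µM SYTO 9 and 15.0 µM PI. After 15 min in the dark, cells were examined by fluorescence microscopy.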

Staphylococcus aureus [6] = test: Antibacterial activity against drug-sensitive Staphylococcus aureus MTCC 737 assessed as inner cytoplasmic membrane permeabilization at 2 X MIC to 4 X MIC measured up to 10 mins by propidium iodide staining-based fluorescence assay; assay type: functional, organism-based
Procedure, shortened: (§2)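 Mid-log S. aureus were harvested, washed and resuspended in 5 mM HEPES/5 mM glucose pH 7.2 containing 15 µM propidium iodide. Compound was added and PI uptake followed as fluorescence increase (ex 535 nm, em 617 nm) for 10 min.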

Pseudomonas aeruginosa [7] = test: Antibacterial activity against drug-sensitive Pseudomonas aeruginosa ATCC 4676 at MIC to 2 X MIC measured […] by DiSC3(5) dye-based fluorimetric analysis; assay type: functional, organism-based
Procedure, shortened: (§3)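 Mid-log cells were washed and resuspended at 10^8 cfu/mL in 5 mM glucose, 5 mM HEPES and 100 mM KCl (1:1:1). They were loaded with 2 µM DiSC3(5) for 10 min (S. aureus) or 20 min (P. aeruginosa, E. coli), then stabilized 2 min at room temperature. Compound was added and depolarization read as fluorescence increase (ex 622 nm, em 670 nm) over 10 min.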

Staphylococcus aureus [8] = test: Antibacterial activity against drug-sensitive Staphylococcus aureus MTCC 737 assessed as cytoplasmic membrane depolarization at MIC to 4 X MIC measured […] by DiSC3(5) dye-based fluorimetric analysis; assay type: functional, organism-based; procedure, shortened: as §3
Staphylococcus aureus [9] = test: Bactericidal activity against methicillin-resistant Staphylococcus aureus ATCC 33591 at 3 X MIC after 6 hrs by time-kill assay; assay type: functional, organism-based
Procedure, shortened: (§4)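 Time-kill: MRSA (~1.8×10^6 CFU/mL in fresh media) exposed at 37 °C to compound at 1×, 3× or 6× MIC. Aliquots taken at 0, 1, 2, 3, 6 and 24 h, 10-fold serially diluted in 0.9% saline, plated on yeast-dextrose agar, incubated overnight at 37 °C. Colonies counted, expressed as log10 CFU/mL.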

Staphylococcus aureus [10] = test: Bactericidal activity against methicillin-resistant Staphylococcus aureus ATCC 33591 at 6 X MIC after 1 hr by time-kill assay; assay type: functional; procedure, shortened: as §4
Escherichia coli [11] = test: Ratio of MSI-78 MIC to compound MIC for Escherichia coli; assay type: functional
[12] = Retention time of the compound by HPLC analysis; assay type: physicochemical
[13] = Hemolytic activity in human erythrocytes after 1 hr by spectrophotometric analysis; assay type: ADME, cell-based, Erythrocyte
Procedure, shortened: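 Heparinized fresh human erythrocytes at 5 vol% in PBS pH 7.4 were mixed 3:1 with serially diluted compound and held 1 h at 37 °C. Plates were centrifuged and supernatant A540 read. Hemolysis was scaled between an untreated control and a Triton X-100 (100% lysis) control. HC50 is the mean of at least two independent triplicate experiments.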

Klebsiella pneumoniae = test: Antibacterial activity against beta-lactam-resistant Klebsiella pneumoniae ATCC 700603 after 24 hrs by broth microdilution assay; assay type: functional; conditions: ATCC 700603, 24 h
Procedure, shortened: (§5)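 MIC by broth microdilution. Cultures were grown 6 h to ~10^9 cfu/mL, then diluted to 10^5 cfu/mL. Media: yeast-dextrose broth for MRSA, BHI for VRE, and beef extract/peptone nutrient broth for K. pneumoniae. Compounds were serially diluted in water, 50 µL added to 150 µL cells, and incubated 24 h at 37 °C. OD600 triplicates were sigmoid-fitted; MIC is the point where OD equals the no-bacteria control. Mean ± SEM of ≥2 experiments.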

Enterococcus faecium [14] = test: Antibacterial activity against vancomycin-resistant Enterococcus faecium ATCC 51559 after 24 hrs by broth microdilution assay; assay type: functional; conditions: ATCC 51559, 24 h; procedure, shortened: as §5
Staphylococcus aureus [15] = test: Antibacterial activity against methicillin-resistant Staphylococcus aureus ATCC 33591 after 24 hrs by broth microdilution assay; assay type: functional; conditions: ATCC 33591, 24 h; procedure, shortened: as §5
Pseudomonas aeruginosa [16] = test: Antibacterial activity against drug-sensitive Pseudomonas aeruginosa ATCC 4676 after 24 hrs by broth microdilution assay; assay type: functional; conditions: ATCC 4676, 24 h
Procedure, shortened: (§6)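 Bacteria grown 6 h to ~10^9 cfu/mL and diluted to 10^5 cfu/mL in nutrient media. Growth media were LB (E. coli), yeast-dextrose broth (S. aureus, P. aeruginosa) and BHI (E. faecium). Compound was serially diluted in water and added 1:3 to bacteria, then incubated 37 °C for 24 h with OD600 read-out. Triplicate ODs were sigmoid-fitted; MIC was taken where OD matched the no-bacteria control. At least two independent experiments.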

Escherichia coli [17] = test: Antibacterial activity against drug-sensitive Escherichia coli MTCC 443 after 24 hrs by broth microdilution assay; assay type: functional; conditions: MTCC 443, 24 h; procedure, shortened: as §6
Enterococcus faecium [18] = test: Antibacterial activity against drug-sensitive Enterococcus faecium ATCC 19634 after 24 hrs by broth microdilution assay; assay type: functional; conditions: ATCC 19634, 24 h; procedure, shortened: as §6
Staphylococcus aureus [19] = test: Antibacterial activity against drug-sensitive Staphylococcus aureus MTCC 737 after 24 hrs by broth microdilution assay; assay type: functional; conditions: MTCC 737, 24 h; procedure, shortened: as §6
Pseudomonas aeruginosa [20] = test: Antibacterial activity against Pseudomonas aeruginosa ATCC 27853 after 24 hrs by broth microdilution assay; assay type: functional; conditions: ATCC 27853, 24 h
Escherichia coli [21] = test: Antibacterial activity against Escherichia coli ATCC 25922 after 24 hrs by broth microdilution assay; assay type: functional; conditions: ATCC 25922, 24 h
Staphylococcus aureus [22] = test: Antibacterial activity against Staphylococcus aureus ATCC 29213 after 24 hrs by broth microdilution assay; assay type: functional; conditions: ATCC 29213, 24 h
Enterococcus faecium [23] = test: Antibacterial activity against Enterococcus faecium ATCC 29212 after 24 hrs by broth microdilution assay; conditions: ATCC 29212, 24 h
Staphylococcus aureus [24] = test: Antibacterial activity against drug-sensitive Staphylococcus aureus MTCC 737 assessed as cytoplasmic membrane depolarization at MIC measured up to 12 mins by DiSC3(5) dye-based fluorimetric analysis; assay type: functional, organism-based; procedure, shortened: as §3
Escherichia coli [25] = test: Antibacterial activity against drug-sensitive Escherichia coli MTCC 443 assessed as outer cytoplasmic membrane permeabilization at MIC measured up to 10 mins by N-phenylnaphthylamine dye-based fluorescence assay; assay type: functional, organism-based
Procedure, shortened: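 Mid-log E. coli (6 h, 10^8 cells/mL) were washed and resuspended in 5 mM glucose/5 mM HEPES pH 7.2 with 10 µM NPN. Compound was added in water. Outer membrane uptake of NPN was followed as fluorescence increase (ex 350 nm, em 420 nm) for 10 min.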

Staphylococcus aureus [26] = test: Antibacterial activity against drug-sensitive Staphylococcus aureus MTCC 737 assessed as inner cytoplasmic membrane permeabilization at MIC measured up to 10 mins by propidium iodide staining-based fluorescence assay; assay type: functional, organism-based; procedure, shortened: as §2
Escherichia coli [27] = test: Antibacterial activity against drug-sensitive Escherichia coli MTCC 443 at MIC measured […] by DiSC3(5) dye-based fluorimetric analysis; assay type: functional, organism-based; procedure, shortened: as §3
[28] = Stability of the compound assessed as trypsin (unknown origin)-mediated drug degradation at 1 mg/ml up to 24 hrs by LC-MS analysis; assay type: ADME; conditions: human
Procedure, shortened: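 Compound at 1 mg/mL (solution before mixing) was incubated with trypsin in 0.1 M NH4HCO3 at 37 °C. Aliquots were taken from 0 min to 24 h, diluted with water and analyzed by LC-MS for new products and total ion current. A no-trypsin control was sampled at 0 and 24 h.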

Staphylococcus aureus [29] = test: Antibacterial activity against drug-sensitive Staphylococcus aureus MTCC 737 preincubated for 3 hrs in 50% human plasma measured after 24 hrs by broth microdilution assay; assay type: functional; conditions: MTCC 737, Plasma
Procedure, shortened: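 Plasma was separated by centrifuging fresh human blood. Compound at 1600 µg/mL in 50% plasma was preincubated at 37 °C for 0, 3 or 6 h. Two-fold dilutions were added 1:3 to S. aureus at 10^5 cfu/mL and incubated 37 °C for 24 h. MIC was read by OD as in the broth assay.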

Staphylococcus aureus [30] = test: Bactericidal activity against drug-sensitive Staphylococcus aureus MTCC 737 at 2 X MIC after 24 hrs by time-kill assay; assay type: functional, organism-based
Procedure, shortened: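 S. aureus at ~1.8×10^6 CFU/mL in fresh media was exposed at MIC and 2× MIC. Samples were taken at 0, 1, 2, 3, 6 and 24 h and serially diluted 10-fold in 0.9% saline. They were plated on yeast-dextrose agar at 37 °C overnight, and colonies were counted as log10 CFU/mL.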

Compound | selectivity ratio [1] | Activity (Staphylococcus aureus [2]) | Activity (Escherichia coli [3]) | Activity (Escherichia coli [4]) | Activity (Staphylococcus aureus [5]) | Retention_time [12] [min] | HC50 at 1 h [13] [µg/mL] | MIC (Klebsiella pneumoniae) [µg/mL] | MIC (Enterococcus faecium [14]) [µg/mL] | MIC (Staphylococcus aureus [15]) [µg/mL] | MIC (Pseudomonas aeruginosa [16]) [µg/mL] | MIC (Escherichia coli [17]) [µg/mL] | MIC (Enterococcus faecium [18]) [µg/mL] | MIC (Staphylococcus aureus [19]) [µg/mL] | other results
CCCCCCN(Cc1c2ccccc2c(Cl)c2ccccc12)C(=O)[C@@H](N)CCCCN.O=C(O)C(F)(F)F.O=C(O)C(F)(F)F | 50 | Active | Active | Active | Active | 13.6 | 82 | 16 | 5.2 | 2.8 | 1.6 | 3.5 | 3.3 | 2.4 | Activity (Staphylococcus aureus [6]): Active; Activity (Pseudomonas aeruginosa [7]): Active; Activity (Staphylococcus aureus [8]): Active; Activity (Staphylococcus aureus [9]): Active; log10CFU/ml (Staphylococcus aureus [10]): 6; Ratio (Escherichia coli [11]): 5
CC[C@H](C)[C@H](NC(=O)CN)C(=O)NCC(=O)N[C@@H](CCCCN)C(=O)N[C@@H](Cc1ccccc1)C(=O)N[C@@H](CC(C)C)C(=O)N[C@@H](CCCCN)C(=O)N[C@@H](CCCCN)C(=O)N[C@@H](C)C(=O)N[C@@H](CCCCN)C(=O)N[C@@H](CCCCN)C(=O)N[C@@H](Cc1ccccc1)C(=O)NCC(=O)N[C@@H](CCCCN)C(=O)N[C@@H](C)C(=O)N[C@@H](Cc1ccccc1)C(=O)N[C@H](C(=O)N[C@@H](CCCCN)C(=O)N[C@H](C(=O)N[C@@H](CC(C)C)C(=O)N[C@@H](CCCCN)C(=O)N[C@@H](CCCCN)C(N)=O)[C@@H](C)CC)C(C)C [PEXIGANAN] (H-GIGKFLKKAKKFGKAFVKILKK-NH2) |  |  |  |  |  |  |  | 8 (≈ 3.23 µM) | 8 (≈ 3.23 µM) | 16 (≈ 6.46 µM) |  |  |  |  | MIC (Pseudomonas aeruginosa [20]): 8 µg/mL (≈ 3.23 µM); MIC (Escherichia coli [21]): 16 µg/mL (≈ 6.46 µM); MIC (Staphylococcus aureus [22]): 8 µg/mL (≈ 3.23 µM); MIC (Enterococcus faecium [23]): 64 µg/mL (≈ 25.8 µM)
CCCCCCN(Cc1cccc2ccccc12)C(=O)[C@@H](N)CCCCN.O=C(O)C(F)(F)F.O=C(O)C(F)(F)F | 50 | Active | Active | Active | Active | 11.8 | 508 | 100 | 54 | 65 | 11 | 25 | 34 | 20 | Activity (Staphylococcus aureus [24]): Active; Activity (Escherichia coli [25]): Active; Activity (Staphylococcus aureus [26]): Active; Activity (Escherichia coli [27]): Active; Stability [28]: Stable; MIC (Staphylococcus aureus [29]): 30 µg/mL; Activity (Staphylococcus aureus [30]): Active
